Test results taken from publication PMC7557949 (ACS Omega, 2020).
Converted amounts (≈) assume the structure as drawn.

Experiments:
[1] = system: herpes simplex virus type 1 (HSV-1); assay: Plaque assay, antiviral activity against HSV-1; type: cell-based; details: Human alphaherpesvirus 1, Vero
[2] = system: hepatitis A virus HM 175 (HAV HM 175); assay: Plaque assay, antiviral activity against HAV HM 175; type: cell-based; details: nontoxic dose of compound; average of three independent measurements
Procedure, shortened: (§1)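 Plaque reduction. Nontoxic dilutions of test compound were mixed 1:1 with virus at 1 × 105, 1 × 106 or 1 × 107, for 0.5 h at 37 °C. 10-fold dilutions went onto BGM (CBV4), FRHK4 (HAV HM 175) or Hep-2 (adenovirus 7), with 1 h adsorption at 37 °C. Overlay was 2× DMEM plus 1% agarose. Cells were formalin-fixed and crystal violet-stained, and plaques counted. Triplicate. IC50 is the half-maximal plaque-reduction concentration.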

Hsp90α = Hsp90α (Homo sapiens, UniProt P07900); assay: Hsp90α; type: biochemical; details: for inhibition at 0.1 µg/mL: read-out: percentage inhibition of Hsp90α at 0.1 (μg/mL); for inhibition at 10 µg/mL: read-out: percentage inhibition of Hsp90α at 10 (μg/mL); for inhibition at 100 µg/mL: read-out: percentage inhibition of Hsp90α at 100 (μg/mL)
Sequence of Hsp90α (P07900 535-732 limits assumed): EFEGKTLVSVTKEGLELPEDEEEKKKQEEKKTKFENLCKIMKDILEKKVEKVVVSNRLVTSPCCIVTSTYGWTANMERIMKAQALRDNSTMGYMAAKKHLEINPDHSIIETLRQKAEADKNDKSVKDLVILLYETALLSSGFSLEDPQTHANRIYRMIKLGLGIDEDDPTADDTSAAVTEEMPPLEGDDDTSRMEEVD
Procedure, shortened: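 AlphaScreen kit assay for Hsp90α C-terminal binding to PPID. Hsp90α was diluted to 1.5 ng/μL in assay buffer and premixed with test compound. The reaction was started with PPID diluted to 10 ng/μL and run 30 min at room temperature. Glutathione acceptor beads were added for 30 min, then streptavidin donor beads for 1 h, and Alpha counts read. Triplicate; percent inhibition calculated against control.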

[3] = system: ED-43/SG-Feo (VYG) replicon of hepatitis C virus genotype 4a (HCVcc); assay: Antiviral bioassay against ED-43/SG-Feo; type: cell-based; details: nontoxic dose of compound; average of three independent measurements
Procedure, shortened: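 Huh 7.5 cells carrying the ED-43/SG-Feo (VYG) HCV genotype 4a subgenomic replicon were treated with the nontoxic dose of test compound. Replicon RNA copies were quantified by TaqMan qRT-PCR, and the result was expressed as percent reduction.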

S. aureus (ATCC:6538) [4] = assay: Agar well diffusion, inhibition zone; type: cell-based, Staphylococcus aureus; details: Staphylococcus aureus, 24 h, read-out: diameter of the IZ, S. aureus (ATCC:6538)
Procedure, shortened: (§2)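 Agar well diffusion. Saline inoculum adjusted to McFarland 0.5 ([…]), i.e. OD 0.13 at 625 nm, and swabbed over dried agar. After 15 min drying, 6 mm wells received 100 μL of test compound at 15 mg/mL. Plates incubated at 37 °C; bacterial zones read in mm after 24 h incubation […]. Triplicate, reported as mm ± SD. Gentamicin and ampicillin served as reference drugs.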

[5] = Cytotoxicity test on Vero cell line; type: cell-based; details: African green monkey, uninfected Vero cells
Procedure, shortened: (§3)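 Test compound was dissolved at 50 mg/mL in DMSO and decontaminated with 100× antimycotic–antibiotic mix. Cells were seeded at 2 × 10^5 cells/mL and grown 24 h at 37 °C, 5% CO2, to monolayers. Bi-fold dilutions in DMEM were applied for 72 h. Read by daily microscopy for morphology and by trypan blue (0.4%) viable counts. CC50 taken as the concentration giving 50% of untreated-cell OD492.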

[6] = target: T1, dihydrofolate reductase (DHFR) (Homo sapiens, UniProt P00374); assay: DHFR inhibitor screening assay; type: biochemical; details: for IC50: IC50 on the DHFR, average of three measurements; for inhibition at 0.01 µg/mL: read-out: percent inhibition of DHFR at 0.01 (μg/mL); for inhibition at 0.1 µg/mL: read-out: percent inhibition of DHFR at 0.1 (μg/mL); for inhibition at 1 µg/mL: read-out: percent inhibition of DHFR at 1 (μg/mL); for inhibition at 10 µg/mL: read-out: percent inhibition of DHFR at 10 (μg/mL)
T1 sequence (P00374 1-187): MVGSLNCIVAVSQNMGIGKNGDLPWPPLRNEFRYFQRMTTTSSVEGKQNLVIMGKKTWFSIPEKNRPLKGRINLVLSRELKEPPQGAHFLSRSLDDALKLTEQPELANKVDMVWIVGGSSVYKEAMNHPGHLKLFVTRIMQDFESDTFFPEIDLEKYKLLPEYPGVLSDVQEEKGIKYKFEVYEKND

E. coli (ATCC:3008) [7] = assay: MIC, twofold serial dilution in agar; type: cell-based; details: Escherichia coli, read-out: MIC, E. coli (ATCC:3008)
S. mutans (ATCC:25175) [8] = assay: Agar well diffusion, inhibition zone; type: cell-based; details: Streptococcus mutans, 24 h, read-out: diameter of the IZ, S. mutans (ATCC:25175)
Procedure, shortened: as §2

E. coli (ATCC:3008) [9] = assay: Agar well diffusion, inhibition zone; type: cell-based, Escherichia coli; details: 15 mg/mL, 100 μL per well; mm ± SD
Procedure, shortened: as §2

[10] = Cytotoxicity test on BGM cell line; type: cell-based; details: African green monkey, uninfected BGM cells
Procedure, shortened: as §3

[11] = system: adenovirus type 7 (HAdV7); assay: Plaque assay, antiviral activity against adenovirus type 7; type: cell-based; details: nontoxic dose of compound; average of three independent measurements
Procedure, shortened: as §1

K. pneumonia (ATCC:4415) = assay: MIC, twofold serial dilution in agar; type: cell-based; details: Klebsiella pneumoniae, read-out: MIC, K. pneumonia (ATCC:4415)
[12] = system: P. aeruginosa (ATCC:27853); assay: Agar well diffusion, inhibition zone; type: cell-based, Pseudomonas aeruginosa; details: 15 mg/mL, 100 μL per well; mm ± SD
Procedure, shortened: as §2

[13] = system: P. aeruginosa (ATCC:27853); assay: MIC, twofold serial dilution in agar; type: cell-based; details: Pseudomonas aeruginosa, read-out: MIC, P. aeruginosa (ATCC:27853)
C. albicans (ATCC:10231) [14] = assay: Agar well diffusion, inhibition zone; type: cell-based, Candida albicans; details: 15 mg/mL, 100 μL per well; mm ± SD
Procedure, shortened: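 Fungal plates were poured and agar dried 15 min. 6 mm wells were cut with a sterile borer and filled with 100 μL test compound solution at 15 mg/mL. Inhibition zone diameter (mm) was read after 48 h incubation. Triplicate, reported as mm ± SD.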

C. albicans (ATCC:10231) [15] = assay: MIC, twofold serial dilution in agar; type: cell-based, Candida albicans
Procedure, shortened: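 Test compound and reference drugs (ampicillin, gentamicin, nystatin) were made as 1000 μg/mL DMSO stocks, then diluted twofold to 500, 250, 125, 62.5 and 31.25 μg/mL. Dilutions were mixed into sterile nutrient agar, and a defined microbial inoculum was applied to the agar surface. Plates incubated at 37 °C in a humid chamber.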

S. aureus (ATCC:6538) [16] = assay: MIC, twofold serial dilution in agar; type: cell-based; details: Staphylococcus aureus, read-out: MIC, S. aureus (ATCC:6538)
S. mutans (ATCC:25175) [17] = assay: MIC, twofold serial dilution in agar; type: cell-based; details: Streptococcus mutans, read-out: MIC, S. mutans (ATCC:25175)

CCOC(=O)c1cc(C#N)c(=O)n(NS(=O)(=O)c2ccc(C)cc2)c1N [15d, Ethyl 2-Amino-5-cyano-1-(4-methylphenylsulfonamido)-6-oxo-1,6-dihydropyridine-3-carboxylate]
IC50 [1]: 90 µg/mL (≈ 239 µM)
mean % of reduction, HAV HM 175 [2]: 36.7 ± 0.25%
inhibition at 0.1 µg/mL (Hsp90α): 10.5%
inhibition at 1 µg/mL (Hsp90α; read-out: percentage inhibition of Hsp90α at 1 (μg/mL)): 25.9%
inhibition at 10 µg/mL (Hsp90α): 57.4%
inhibition at 100 µg/mL (Hsp90α): 89.9%
mean % of reduction, HCVcc genotype 4 [3]: 20.0 ± 0.20%
zone of inhibition at 15000 µg/mL (S. aureus (ATCC:6538) [4]): 11.3 ± 1.1 mm
CC50 at 72 h [5]: 220 µg/mL (≈ 584 µM)
IC50 [6]: 12.4 µM
inhibition at 0.01 µg/mL [6]: 11.1%
inhibition at 0.1 µg/mL [6]: 20.7%
inhibition at 1 µg/mL [6]: 39.9%
inhibition at 10 µg/mL [6]: 56.1%
MIC (E. coli (ATCC:3008) [7]): 1000 µg/mL (≈ 2660 µM)
zone of inhibition at 15000 µg/mL (S. mutans (ATCC:25175) [8]): 9 ± 1 mm
diameter of the IZ, E. coli (ATCC:3008) (E. coli (ATCC:3008) [9]): 19.6 ± 1.5 mm
CC50 at 72 h [10]: 240 µg/mL (≈ 638 µM)
mean % of reduction, adenovirus type 7 [11]: 30.0 ± 0.10%

Nc1nc2c(ncn2COCCO)c(=O)[nH]1 [acyclovir, reference compound]
IC50 [1]: 0.7 µg/mL (≈ 3.11 µM)
inhibition at 0.1 µg/mL (Hsp90α): 11.2%
inhibition at 10 µg/mL (Hsp90α): 52.3%
inhibition at 100 µg/mL (Hsp90α): 84.1%
CC50 at 72 h [5]: 2.8 µg/mL (≈ 12.4 µM)

CNC(C)C1CCC(N)C(OC2C(N)CC(N)C(OC3OCC(C)(O)C(NC)C3O)C2O)O1 (stereo not shown) [gentamicin]
MIC (K. pneumonia (ATCC:4415)): 62.5 µg/mL (≈ 131 µM)
diameter of the IZ, P. aeruginosa (ATCC:27853) [12]: 35.0 ± 0.1 mm
MIC [13]: 125 µg/mL (≈ 262 µM)
MIC (E. coli (ATCC:3008) [7]): 31.2 µg/mL (≈ 65.4 µM)
diameter of the IZ, E. coli (ATCC:3008) (E. coli (ATCC:3008) [9]): 25.0 ± 0.1 mm

C[C@@H]1[C@H](O)[C@@H](C)/C=C/C=C/CC/C=C/C=C/C=C/C=C/C(O[C@H]2O[C@H](C)[C@@H](O)[C@H](N)[C@@H]2O)CC2O[C@](O)(CC(O)C(O)CCC(O)CC(O)CC(O)CC(=O)O[C@H]1C)CC(O)C2C(=O)O (stereo partly shown) [nystatin, reference compound]
diameter of the IZ, C. albicans (ATCC:10231) (C. albicans (ATCC:10231) [14]): 28.0 ± 0.2 mm
MIC, C. albicans (ATCC:10231) (C. albicans (ATCC:10231) [15]): 31.25 µg/mL (≈ 33.7 µM)

Nc1ccc(S(=O)(=O)Nc2ncccn2)cc1 [sulfadiazine, reference compound]
MIC (K. pneumonia (ATCC:4415)): 250 µg/mL (≈ 999 µM)
diameter of the IZ, C. albicans (ATCC:10231) (C. albicans (ATCC:10231) [14]): no activity
diameter of the IZ, P. aeruginosa (ATCC:27853) [12]: 24.0 ± 1.4 mm
MIC [13]: 250 µg/mL (≈ 999 µM)
zone of inhibition at 15000 µg/mL (S. aureus (ATCC:6538) [4]): 31.3 ± 2.1 mm
MIC (S. aureus (ATCC:6538) [16]): 500 µg/mL (≈ 2000 µM)
IC50 [6]: 0.803 µM
inhibition at 0.01 µg/mL [6]: 28.7%
inhibition at 0.1 µg/mL [6]: 46.8%
inhibition at 1 µg/mL [6]: 60.2%
inhibition at 10 µg/mL [6]: 76.7%
MIC (E. coli (ATCC:3008) [7]): 250 µg/mL (≈ 999 µM)
zone of inhibition at 15000 µg/mL (S. mutans (ATCC:25175) [8]): 16.3 ± 1.1 mm
diameter of the IZ, E. coli (ATCC:3008) (E. coli (ATCC:3008) [9]): 19.8 ± 0.4 mm
MIC (S. mutans (ATCC:25175) [17]): 125 µg/mL (≈ 499 µM)
